The values that follow come from ChEMBL document CHEMBL1148440, “4-(tetralin-1-yl)- and 4-(naphthalen-1-yl)alkyl derivatives of 1-cyclohexylpiperazine as sigma receptor ligands with agonist sigma2 activity” (J Med Chem, 2004).

For assay [1], the species on record is Cavia porcellus. The assay can be described thus: Inhibition of electrically stimulated contractions of the isolated guinea pig badder. Type of assay: functional.
Assay [2] addresses Sigma 2 receptor. Description: In vitro binding affinity at opioid sigma-2 receptor in rat liver membranes by [3H]-DTG displacement in the presence of 1 uM (+)-pentazocine. Type of assay: cell membranes, Membrane.
Assay [3] deals with Sigma non-opioid intracellular receptor 1 (Homo sapiens) (UniProt Q99720). The assay can be described thus: Binding affinity ratio of sigma 1 receptor to that of sigma 2 receptor. Put shortly: (§1)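 Sigma-1 binding used guinea pig brain membranes without cerebellum with (+)-[3H]pentazocine. […] IC50 came from 6–9 drug concentrations in two or three experiments with duplicate samples, then converted to apparent Ki. Ratios are computed from these Ki values.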
Sigma non-opioid intracellular receptor 1 (Homo sapiens), sequence (Q99720 whole entry): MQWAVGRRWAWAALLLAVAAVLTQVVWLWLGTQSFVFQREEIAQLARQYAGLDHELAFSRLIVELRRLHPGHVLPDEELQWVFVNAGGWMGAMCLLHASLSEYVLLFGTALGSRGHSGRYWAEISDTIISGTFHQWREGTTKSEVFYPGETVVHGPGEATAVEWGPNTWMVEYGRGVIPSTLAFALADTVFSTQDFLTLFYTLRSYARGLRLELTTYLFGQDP

In assay [4] the target is T1, Adrenergic receptor alpha-1 (Rattus norvegicus, UniProt P15823+P23944+P43140).
T1 sequence (P15823 whole entry): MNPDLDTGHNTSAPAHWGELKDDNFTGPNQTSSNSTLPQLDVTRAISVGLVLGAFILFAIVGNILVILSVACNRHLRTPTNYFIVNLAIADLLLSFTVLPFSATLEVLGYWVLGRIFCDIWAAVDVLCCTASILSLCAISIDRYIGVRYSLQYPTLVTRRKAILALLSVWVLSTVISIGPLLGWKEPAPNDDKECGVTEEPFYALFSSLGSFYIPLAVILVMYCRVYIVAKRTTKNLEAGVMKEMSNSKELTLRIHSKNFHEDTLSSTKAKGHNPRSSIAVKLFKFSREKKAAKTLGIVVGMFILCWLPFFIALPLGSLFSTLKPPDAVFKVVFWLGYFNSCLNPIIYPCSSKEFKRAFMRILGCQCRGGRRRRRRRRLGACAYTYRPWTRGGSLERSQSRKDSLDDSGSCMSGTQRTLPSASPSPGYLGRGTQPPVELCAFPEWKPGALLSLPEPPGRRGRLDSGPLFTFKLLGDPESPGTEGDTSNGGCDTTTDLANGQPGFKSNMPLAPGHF
T1 sequence (P23944 whole entry): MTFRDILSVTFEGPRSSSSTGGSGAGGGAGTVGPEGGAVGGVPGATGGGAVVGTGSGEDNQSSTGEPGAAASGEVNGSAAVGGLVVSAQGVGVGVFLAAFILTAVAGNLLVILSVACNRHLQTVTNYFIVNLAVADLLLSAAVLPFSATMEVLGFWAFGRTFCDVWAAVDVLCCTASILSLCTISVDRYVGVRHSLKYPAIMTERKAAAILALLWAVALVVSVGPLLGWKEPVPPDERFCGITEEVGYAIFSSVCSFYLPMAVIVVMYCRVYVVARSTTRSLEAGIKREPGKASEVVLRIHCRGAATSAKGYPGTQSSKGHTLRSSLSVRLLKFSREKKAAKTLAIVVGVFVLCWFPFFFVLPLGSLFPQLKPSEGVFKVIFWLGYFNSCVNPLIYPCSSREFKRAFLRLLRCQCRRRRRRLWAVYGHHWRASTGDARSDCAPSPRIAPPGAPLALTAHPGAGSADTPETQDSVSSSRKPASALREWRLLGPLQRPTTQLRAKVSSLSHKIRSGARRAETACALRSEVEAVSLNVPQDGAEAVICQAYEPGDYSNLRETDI
T1 sequence (P43140 whole entry): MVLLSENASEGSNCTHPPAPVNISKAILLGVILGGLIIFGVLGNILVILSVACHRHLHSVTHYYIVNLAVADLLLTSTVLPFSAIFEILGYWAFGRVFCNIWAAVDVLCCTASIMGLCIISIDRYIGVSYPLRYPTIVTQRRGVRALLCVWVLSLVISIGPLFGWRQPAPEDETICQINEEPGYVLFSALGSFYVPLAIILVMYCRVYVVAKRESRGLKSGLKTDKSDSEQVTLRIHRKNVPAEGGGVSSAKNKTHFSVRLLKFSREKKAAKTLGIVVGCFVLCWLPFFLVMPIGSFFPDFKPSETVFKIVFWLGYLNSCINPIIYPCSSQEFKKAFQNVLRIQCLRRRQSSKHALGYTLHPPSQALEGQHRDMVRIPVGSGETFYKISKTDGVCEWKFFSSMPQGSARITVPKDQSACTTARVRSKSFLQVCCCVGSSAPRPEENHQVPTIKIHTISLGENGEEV
Description: In vitro binding affinity at alpha-1 adrenergic receptor in rat cortex by [3H]prazosin displacement. Put shortly: (§2)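 Competition binding was run with radioligand displacement: [3H]spiroperidol for D2-like, [3H]prazosin for α1 and [3H]granisetron for 5-HT3. D2 values are the mean of three independent experiments.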

The target in assay [5] is T2, Serotonin 3 (5-HT3) receptor (Rattus norvegicus, UniProt P35563+Q9JJ16).
T2 sequence (P35563 whole entry): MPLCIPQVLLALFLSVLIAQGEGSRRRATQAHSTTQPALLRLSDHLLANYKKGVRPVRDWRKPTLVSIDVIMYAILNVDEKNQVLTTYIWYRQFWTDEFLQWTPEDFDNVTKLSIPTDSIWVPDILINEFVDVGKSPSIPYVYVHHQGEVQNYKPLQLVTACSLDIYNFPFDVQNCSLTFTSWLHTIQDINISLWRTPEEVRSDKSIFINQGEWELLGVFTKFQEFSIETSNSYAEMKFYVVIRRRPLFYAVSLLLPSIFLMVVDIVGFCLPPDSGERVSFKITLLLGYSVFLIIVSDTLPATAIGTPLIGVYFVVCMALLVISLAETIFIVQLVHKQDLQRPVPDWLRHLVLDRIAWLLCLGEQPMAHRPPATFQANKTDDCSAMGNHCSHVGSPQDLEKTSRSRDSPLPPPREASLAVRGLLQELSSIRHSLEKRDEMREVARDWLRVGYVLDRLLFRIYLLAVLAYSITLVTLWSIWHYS
T2 sequence (Q9JJ16 whole entry): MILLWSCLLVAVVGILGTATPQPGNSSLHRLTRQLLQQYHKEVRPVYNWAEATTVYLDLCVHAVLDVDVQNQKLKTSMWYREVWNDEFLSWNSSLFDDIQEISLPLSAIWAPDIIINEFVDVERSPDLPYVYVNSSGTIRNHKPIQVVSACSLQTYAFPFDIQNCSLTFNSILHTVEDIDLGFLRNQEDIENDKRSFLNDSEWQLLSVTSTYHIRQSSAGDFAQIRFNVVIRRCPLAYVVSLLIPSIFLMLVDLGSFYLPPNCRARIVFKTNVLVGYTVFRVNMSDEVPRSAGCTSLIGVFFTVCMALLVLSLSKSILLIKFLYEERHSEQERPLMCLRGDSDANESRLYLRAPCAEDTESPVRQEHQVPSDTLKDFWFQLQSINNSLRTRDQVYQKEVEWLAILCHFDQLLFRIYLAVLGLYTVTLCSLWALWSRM
Description: In vitro binding affinity at serotonin 5-hydroxytryptamine 3 receptor in rat cortex by [3H]granisetron displacement. Put shortly: as §2

Assay [6] is filed under the species Cavia porcellus. Description: Inhibition of electrically stimulated contractions of the isolated guinea pig badder at 30 uM. In kind it is functional.
The target in assay [7] is Sigma non-opioid intracellular receptor 1 (Homo sapiens) (UniProt Q99720). Description: Binding affinity ratio of sigma 2 receptor to that of sigma 1 receptor. Put shortly:
as §1

Assay [8] concerns the target D(2) dopamine receptor (Rattus norvegicus, UniProt P61169). Description: In vitro binding affinity at Dopamine receptor D2 in rat striatum by [3H]spiroperidol displacement. In kind it is tissue-based. Put shortly:
as §2

The target of assay [9] is Sigma 2 receptor. The assay can be described thus: In vitro binding affinity at opioid sigma-2 receptor in rat liver membranes by [3H]DTG displacement in the presence of 1 uM (+)-pentazocine. In kind it is cell membranes, Membrane.

D(2) dopamine receptor, sequence (P61169 whole entry): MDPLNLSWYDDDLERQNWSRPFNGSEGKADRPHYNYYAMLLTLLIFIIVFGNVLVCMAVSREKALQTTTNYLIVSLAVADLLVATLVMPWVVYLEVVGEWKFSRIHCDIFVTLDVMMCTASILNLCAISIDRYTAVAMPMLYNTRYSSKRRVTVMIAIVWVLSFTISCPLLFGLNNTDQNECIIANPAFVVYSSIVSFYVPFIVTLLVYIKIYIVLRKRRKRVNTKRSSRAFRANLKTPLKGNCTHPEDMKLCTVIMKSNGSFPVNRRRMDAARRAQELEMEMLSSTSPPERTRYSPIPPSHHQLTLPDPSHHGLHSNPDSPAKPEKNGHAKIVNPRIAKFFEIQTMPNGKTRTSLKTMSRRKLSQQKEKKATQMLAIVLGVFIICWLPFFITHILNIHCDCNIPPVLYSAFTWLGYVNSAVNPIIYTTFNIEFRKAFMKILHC

Take `c1ccc2c(CCCN3CCN(C4CCCCC4)CC3)cccc2c1`: the midpoint of the response in assay [1], the EC50, lay at 1820 nM. The Ki in assay [2] was 0.69 nM; in assay [4] it was over 7500 nM; in [5], over 700 nM. Besides, the Ratio in [3] amounted to 3.1.
Regarding `Cc1ccccc1NC(=N)Nc1ccccc1C` [DITOLYLGUANIDINE], the EC50 in [1] is 6900 nM.
With `c1ccc(CCN2CCCCC2)cc1`, in [6], at 30 µM the inhibition was 41%. Also, the inhibition constant (Ki) in assay [2] is 194 nM; in [4], over 7500 nM; in assay [5] it was over 700 nM. Besides, the Ratio in assay [3] was found to be 1.6.
Regarding `Oc1cccc2c1CCCC2CCCN1CCN(C2CCCCC2)CC1` (stereo unspecified), the figures for the inhibition constant (Ki) in assay [2], in assay [4] and in assay [5] were 2.66 nM, over 7500 nM and over 700 nM, respectively.
`COc1ccc2c(c1)CCCC2CCCN1CCN(C2CCCCC2)CC1` (stereo unspecified): the Ki in [2] is 5.42 nM; in [4], over 7500 nM; in assay [5] it was over 700 nM. In addition, the Ratio in [7] came to 15.
On the same counts, the results for `c1ccc2c(c1)CCCC2CCCN1CCN(C2CCCCC2)CC1` (stereo unspecified) are 0.68 nM, over 7500 nM, over 700 nM and 1.1.
Turning to `COc1cccc2c1CCCC2CCCCN1CCN(C2CCCCC2)CC1` (stereo unspecified), in assay [1], the EC50 turned out to be 9940 nM. For the same compound, the Ki in assay [2] was 3.58 nM; in [8], 3670 nM; in assay [4] it was over 7500 nM; in assay [5], over 700 nM.
With `COc1ccc2c(c1)C(CCCN1CCN(C3CCCCC3)CC1)CCC2` (stereo unspecified), the Ki in assay [2] was 1.22 nM; in assay [8], 479 nM; in assay [4], over 7500 nM; in assay [5], over 700 nM. Further, the Ratio in [3] worked out at 7.4.
`c1ccc2c(c1)CCCC2CCCCN1CCN(C2CCCCC2)CC1` (stereo unspecified): the figures for the inhibitory constant (Ki) in assay [2], in assay [4] and in assay [5] were 14.6 nM, over 7500 nM and over 700 nM, respectively.
Take `COc1cccc2c1CCCC2CCCN1CCN(C2CCCCC2)CC1` (stereo unspecified): in assay [1], the EC50 was 2620 nM. Further, the Ki in [2] is 0.34 nM; in assay [8], 604 nM; in assay [4], over 7500 nM; in [5], over 700 nM.
Take `Oc1ccc2c(c1)CCCC2CCCN1CCN(C2CCCCC2)CC1` (stereo unspecified): the values for the Ki in assay [2], in [4] and in assay [5] were 1.12 nM, over 7500 nM and over 700 nM, respectively. In assay [7], the Ratio amounted to 1.6.
In the case of `c1ccc2c(c1)CCCC2CCCCCN1CCN(C2CCCCC2)CC1` (stereo unspecified), the results for the Ki in assay [2], in assay [4] and in assay [5] were 7.85 nM, over 7500 nM and over 700 nM, respectively. Moreover, in [7], the Ratio stood at 5.4.
For `COc1cccc2c1CCCC2CCN1CCN(C2CCCCC2)CC1` (stereo unspecified), in [1], the EC50 was determined as 16100 nM. The inhibition constant Ki in [2] was 21.1 nM; in [8], 1620 nM; in assay [4], over 7500 nM; in assay [5], over 700 nM. The Ratio in assay [7] is 13.
Turning to `c1ccc2c(CCCCN3CCN(C4CCCCC4)CC3)cccc2c1`, the Ki in [2] is 30.5 nM; in assay [4], over 7500 nM; in assay [5], over 700 nM. For the same compound, the Ratio in assay [7] was 139.
`COc1cccc2c1CCC[C@H]2CCCN1CCN(C2CCCCC2)CC1` registered an EC50 in assay [1] of 1750 nM. The Ki in assay [2] was 8.65 nM; in assay [4] it was over 7500 nM; in assay [5], over 700 nM.
In assay [1], `c1ccc2c(CCCCCN3CCN(C4CCCCC4)CC3)cccc2c1` had an EC50 of 2950 nM. Besides, the inhibition constant (Ki) in assay [2] was 0.57 nM. Further, the Ratio in [3] amounted to 4.2.
Compound `COc1cccc2c1CCCC2N1CCN(C2CCCCC2)CC1` (stereo unspecified) gave an EC50 in assay [1] of 6970 nM. Moreover, the inhibition constant (Ki) was 7.9 nM in assay [9], 1160 nM in assay [8], over 7500 nM in assay [4] and over 700 nM in assay [5]. In addition, in assay [7], the Ratio worked out at 20.
`COc1cccc2c(CCCN3CCN(C4CCCCC4)CC3)cccc12`: the Ki in [2] is 9.24 nM; in assay [4] it was over 7500 nM; in assay [5], over 700 nM.
On to `COc1cccc2c1CCCC2CCCCCCN1CCN(C2CCCCC2)CC1` (stereo unspecified), for which the EC50 in assay [1] came to 25300 nM. The Ki in [2] is 103 nM; in assay [8] it was 3480 nM; in assay [4], over 7500 nM; in assay [5] it was over 700 nM. Also, the Ratio in [7] was determined as 34.
In assay [1], `COc1cccc2c1CCC[C@@H]2CCCN1CCN(C2CCCCC2)CC1` came in with an EC50 of 1500 nM. Besides, the Ki is 2.09 nM in assay [2], over 7500 nM in assay [4] and over 700 nM in assay [5].
Take `COc1cccc2c1CCCC2CCCCCN1CCN(C2CCCCC2)CC1` (stereo unspecified): the 50% effective concentration (EC50) in [1] amounted to 4900 nM. Moreover, the Ki in assay [2] is 0.35 nM; in assay [8], 2450 nM; in [4], over 7500 nM; in assay [5], over 700 nM. Besides, in assay [3], the Ratio amounted to 4.3.
Turning to `COc1cccc2c1CCCC2CN1CCN(C2CCCCC2)CC1` (stereo unspecified), the half-maximal effective concentration (EC50) in [1] worked out at 11500 nM. Also, the inhibition constant Ki was 16.4 nM in [2], 4260 nM in [8], over 7500 nM in assay [4] and over 700 nM in [5]. Also, the Ratio in [7] came to 53.

The term EC50 denotes the concentration needed to bring the measured effect to its halfway point. Usually Ki stands for a dissociation constant, usually derived from enzyme kinetics or from competition with a known ligand. For orientation: inhibition means how much of the control response was suppressed. High values mean a response far below the control, low ones a response near the control.
